Data on five compounds can be found in ChEMBL document CHEMBL4130351, “Novel pyrazolopyrimidines: Synthesis, in vitro cytotoxic activity and mechanistic investigation” (Eur J Med Chem, 2017).

For orientation: IC50 means the point on the concentration scale where inhibition reaches its midpoint. As usually defined, the inhibition is the percentage by which the read-out fell short of the control. Low readings indicate a weak effect, high ones a strong effect.

One test concerns MCF7. The experiment in a line: Cytotoxicity against human MCF7 cells assessed as reduction in cell viability after 72 hrs by MTT assay. Format: functional, cell-based. As to conditions: MCF7, 72 h. The gist of the method:
(§1)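 MCF-7 and HepG2 cells in exponential growth were trypsinized and seeded at 1000–2000 cells/well, then incubated 24 h at 37 °C. Compound exposure was 72 h at 0.1, 10, 100 and 1000 μM. Cells took up 5% MTT for 2 h, and formazan was dissolved in acidified isopropanol for 30 min at room temperature. A570 was read, viability expressed as % of control, and IC50 obtained by curve fitting.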
(In general: Tetrazolium assays rely on reduction of a dye to a coloured formazan, in cell work by metabolically active cells.)

Test [1] deals with HepG2. The experiment in a line: Cytotoxicity against human HepG2 cells assessed as reduction in cell viability after 72 hrs by MTT assay. Format: functional, cell-based. As to conditions: HepG2, 72 h. The gist of the method:
as §1

The target in test [2] is Cyclin-dependent kinase 2 (Homo sapiens) (UniProt P24941). The test can be described thus: Inhibition of CDK2 (unknown origin) at 0.4 uM by CDKN2A antibody-based spectrophotometry.
Test [3] has as its system HepG2. The experiment in a line: Induction of apoptosis in human HepG2 cells assessed as late apoptotic cells at 0.4 uM after 24 hrs by Annexin V/propidium iodide double staining-based flow cytometry (reference value: 0.14 %). Format: functional. The gist of the method:
(§2)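 MCF-7 exposed at 1.4 μM or HepG2 at 0.4 μM for 24 or 48 h. Cells were collected in PBS, fixed in ice-cold 70% ethanol, washed, then resuspended in PI staining solution containing 0.1 mg/mL RNase plus PE-Annexin V. Staining was 10 min in the dark at 37 °C, followed by FACSCalibur flow cytometry.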
On the technique in general: A flow cytometer gives signals particle by particle.

In test [4] the test system is HepG2. The experiment in a line: Cell cycle arrest in human HepG2 cells assessed as accumulation at S phase at 0.4 uM after 48 hrs by propidium iodide staining-based flow cytometry (reference value: 21.69%). Format: functional.
For test [5], the system named is HepG2. The test can be described thus: Induction of apoptosis in human HepG2 cells assessed as early apoptotic cells at 0.4 uM after 48 hrs by Annexin V/propidium iodide double staining-based flow cytometry (reference value: 0.61 %). Format: functional. Summed up: as §2
Test [6] relates to HepG2. The test can be described thus: Cell cycle arrest in human HepG2 cells assessed as accumulation at G2/M phase at 0.4 uM after 24 hrs by propidium iodide staining-based flow cytometry (reference value: 4.36%). Format: functional.
The subject of test [7] is HepG2. The experiment in a line: Induction of apoptosis in human HepG2 cells assessed as late apoptotic cells at 0.4 uM after 48 hrs by Annexin V/propidium iodide double staining-based flow cytometry (reference value: 0.14 %). Format: functional. Summed up:
as §2

Test [8] relates to HepG2. The experiment in a line: Cell cycle arrest in human HepG2 cells assessed as accumulation at G2/M phase at 0.4 uM after 48 hrs by propidium iodide staining-based flow cytometry (reference value: 4.36%). Format: functional.
The target of test [9] is Cyclin-dependent kinase 2 (Homo sapiens) (UniProt P24941). The test can be described thus: Inhibition of CDK2 (unknown origin) at 0.004 uM by CDKN2A antibody-based spectrophotometry.
In test [10] the test system is HepG2. The experiment in a line: Induction of apoptosis in human HepG2 cells at 0.4 uM after 48 hrs by Annexin V/propidium iodide double staining-based flow cytometry (reference value: 0.84%). Format: functional. The gist of the method:
as §2

The target of test [11] is Cyclin-dependent kinase inhibitor 1B (Homo sapiens) (UniProt P46527). The test can be described thus: Activation of human P27kip1 at 0.40 uM using TMB as substrate by ELISA (reference value: 0%). Summed up:
(§3)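 Sandwich ELISAs on treated cells for p21Cip1 and p27Kip1: antibody-coated wells, detecting antibody, then HRP conjugate, with incubation and washing between steps. TMB substrate, reaction stopped, absorbance read at 450 nm. Output is residual concentration in pg/mL, expressed as % activation over untreated control.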
On the technique in general: In an ELISA, binding on a coated surface is turned into a signal by an enzyme label.

Test [12] has as its target Cyclin-dependent kinase inhibitor 1 (Homo sapiens) (UniProt P38936). The test can be described thus: Activation of human P21cip1 at 0.40 uM using TMB as substrate by ELISA (reference value: 0%). Summed up:
as §3

The subject of test [13] is HepG2. The experiment in a line: Induction of apoptosis in human HepG2 cells at 0.4 uM after 24 hrs by Annexin V/propidium iodide double staining-based flow cytometry (reference value: 0.84%). Format: functional. The gist of the method: as §2
Test [14] deals with HepG2. The test can be described thus: Induction of apoptosis in human HepG2 cells assessed as early apoptotic cells at 0.4 uM after 24 hrs by Annexin V/propidium iodide double staining-based flow cytometry (reference value: 0.61 %). Format: functional. Summed up: as §2
Test [15] relates to HepG2. The experiment in a line: Induction of apoptosis in human HepG2 cells assessed as necrotic cells at 0.4 uM after 48 hrs by Annexin V/propidium iodide double staining-based flow cytometry (reference value: 0.09 %). Format: functional. Summed up:
as §2

Test [16] concerns HepG2. The experiment in a line: Induction of apoptosis in human HepG2 cells assessed as viable cells at 0.4 uM after 48 hrs by Annexin V/propidium iodide double staining-based flow cytometry (reference value: 99.16 %). Format: functional. Particulars: HepG2, 48 h, read-out: Activity. The gist of the method: as §2
Test [17] relates to HepG2. The experiment in a line: Induction of apoptosis in human HepG2 cells assessed as necrotic cells at 0.4 uM after 24 hrs by Annexin V/propidium iodide double staining-based flow cytometry (reference value: 0.09 %). Format: functional. Summed up: as §2
Test [18] has as its target Cyclin-dependent kinase 2 (Homo sapiens) (UniProt P24941). The experiment in a line: Inhibition of CDK2 (unknown origin) at 0.5 uM by CDKN2A antibody-based spectrophotometry.
Test [19] has as its system HepG2. The experiment in a line: Cell cycle arrest in human HepG2 cells assessed as accumulation at G0/G1 phase at 0.4 uM after 48 hrs by propidium iodide staining-based flow cytometry (reference value: 73.11%). Format: functional.
Test [20] has as its system HepG2. The experiment in a line: Cell cycle arrest in human HepG2 cells assessed as accumulation at G0/G1 phase at 0.4 uM after 24 hrs by propidium iodide staining-based flow cytometry (reference value: 73.11%). Format: functional.
Test [21] has as its target Cyclin-dependent kinase 2 (Homo sapiens) (UniProt P24941). The test can be described thus: Inhibition of CDK2 (unknown origin) at 0.1 uM by CDKN2A antibody-based spectrophotometry. The gist of the method: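 Sandwich enzyme immunoassay using a plate pre-coated with CDKN2A-specific antibody. Detection used a biotinylated anti-CDKN2A antibody, then avidin-HRP and substrate; the reaction was stopped and read at 450 nm. Compound levels tested were 0.004, 0.02, 0.1, 0.4 and 0.5 ug/mL, reported as % inhibition. IC50 was derived by Boltzmann sigmoidal nonlinear regression.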

Test [22] deals with HepG2. The experiment in a line: Induction of apoptosis in human HepG2 cells assessed as caspase-3 activation at 0.4 uM after 10 mins by ELISA relative to control. Format: functional. Summed up: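 MCF-7 treated at 1.4 μM or HepG2 at 0.4 μM. Cells were trypsinized, rinsed in PBS, pelleted (105–106 cells) and resuspended in 1 mL PBS. Lysis was by three freeze/thaw cycles, followed by a 1500×g spin for 10 min at 2–8 °C. Active caspase-3 (cleaved at Asp175/Ser176) in the lysate was quantified by sandwich ELISA with an anti-rabbit HRP step, read at 450 nm, in pg/mL against control.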

Test [23] concerns the target Cyclin-dependent kinase 2 (Homo sapiens) (UniProt P24941). The experiment in a line: Inhibition of CDK2 (unknown origin) at 0.02 uM by CDKN2A antibody-based spectrophotometry.
Test [24] has as its system HepG2. The test can be described thus: Cell cycle arrest in human HepG2 cells assessed as accumulation at S phase at 0.4 uM after 24 hrs by propidium iodide staining-based flow cytometry (reference value: 21.69%). Format: functional.
Test [25] has as its system HepG2. The experiment in a line: Induction of apoptosis in human HepG2 cells assessed as viable cells at 0.4 uM after 24 hrs by Annexin V/propidium iodide double staining-based flow cytometry (reference value: 99.16 %). Format: functional. Particulars: HepG2, 24 h, read-out: Activity. Summed up:
as §2

Sequence of Cyclin-dependent kinase inhibitor 1 (Homo sapiens) (P38936 whole entry): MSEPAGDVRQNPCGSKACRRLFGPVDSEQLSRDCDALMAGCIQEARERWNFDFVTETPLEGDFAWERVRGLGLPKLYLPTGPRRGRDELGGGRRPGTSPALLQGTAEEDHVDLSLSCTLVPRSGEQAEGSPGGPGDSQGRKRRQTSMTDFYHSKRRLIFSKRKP
Sequence of Cyclin-dependent kinase inhibitor 1B (Homo sapiens) (P46527 whole entry): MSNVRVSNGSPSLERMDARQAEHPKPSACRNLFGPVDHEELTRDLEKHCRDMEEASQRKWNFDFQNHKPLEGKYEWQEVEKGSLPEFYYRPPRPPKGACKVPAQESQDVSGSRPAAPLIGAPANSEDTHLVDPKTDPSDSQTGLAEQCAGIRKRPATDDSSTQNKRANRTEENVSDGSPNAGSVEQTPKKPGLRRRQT

As to `NS(=O)(=O)c1ccc(-n2ncc3c(=O)[nH]c(-c4ccccc4)nc32)cc1`, the values for the IC50 in the test on MCF7 and in the test on HepG2 [1] were more than 100 µM and 77.6 µM, respectively.

Regarding `N#Cc1cnn(-c2ccc(S(N)(=O)=O)cc2)c1N`, the IC50 in the test with MCF7 and with HepG2 [1] was more than 100 µM in each case.

`NC(=O)c1cnn(-c2ccc(S(N)(=O)=O)cc2)c1N`: the IC50 with MCF7 and in the test on HepG2 [1] was more than 100 µM in each case.

For `N=c1[nH]c(=O)[nH]c2c1cnn2-c1ccc(S(N)(=O)=O)cc1`, the inhibition came out at 68.8% in test [2]; 12.6% in [9]; 81.8% in test [18]; 53.1% in test [21]; 39% in test [23]. Besides, the Activity in the test on HepG2 [3] worked out at 4.79%; with HepG2 [4], 24.67%; with HepG2 [5], 9.76%; with HepG2 [6] it was 23.78%; in the test on HepG2 [7], 5.92%; with HepG2 [8], 48.91%. Moreover, the Activity in the test on HepG2 [10] stood at 16.71%; in test [11], 8.5%; in test [12], 10.1%; in the test with HepG2 [13], 13.92%; in the test on HepG2 [14] it was 7.64%; in the test with HepG2 [15] it was 1.03%. For the same compound, the Activity is 1.29% in the test on HepG2 [17], 9.62% in the test on HepG2 [19], 36.55% in the test on HepG2 [20] and 25.66% in the test on HepG2 [24]. For the same compound, the viability at 0.4 µM was determined as 83.3% in the test with HepG2 [16] and 86.3% in the test on HepG2 [25]. Also, in the test on HepG2 [22], the “fold change (FC)” value is 36. Also, the values for the IC50 with MCF7 and in the test with HepG2 [1] were more than 100 µM and 0.4 µM, respectively.

For `Nc1ncnc2c1cnn2-c1ccc(S(N)(=O)=O)cc1`, the IC50 with MCF7 stood at 40.7 µM; with HepG2 [1] it was 95.5 µM.
